Results taken from PubChem BioAssay AID624081 (The Scripps Research Institute Molecular Screening Center, 2012).
Where “and” joins values, the source holds several entries; their conditions need not be identical. Equal values may be shown once. Calls of active or inactive are those of the source.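 The calls were made as follows: active = inhibitor concentration giving a fourfold drop in imipenem MIC is at most 10 µM; inactive = fourfold MIC drop needs more than 10 µM.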

Legend:
[1] = tested on: VIM-2 E. coli growth with imipenem, OD600, 18 h; assay: growth inhibition synergy, VIM-2 E. coli plus imipenem – MIC 4-fold reduction, powder samples, late-stage follow-up (AID 624081)
In short: (§1)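 Material – VIM-2-expressing E. coli · Medium – cation-adjusted Mueller-Hinton broth · Also added – imipenem in two-fold dilution series along plate columns · Dosing – compound two-fold series, checkerboard layout · Timing – aerobic incubation of at least 18 h at 37 °C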

[2] = as above; conditions: VIM-2 E. coli growth with imipenem, OD600, 18 h; measured here: max imipenem potentiation fold
In short: as §1

SMILES | MIC [1] | fold potentiation [2]
O=C(CN1C(=O)/C(=C/c2c(Cl)cccc2Cl)SC1=S)NCc1ccccc1Br | > 100 µM (inactive) | –
CN(C)CCNC(=O)CN1C(=O)/C(=C/c2ccccc2Cl)SC1=S | > 100 µM (inactive) | –
O=C(CN1C(=O)/C(=C/c2c(Cl)ccc(Cl)c2Cl)SC1=S)NN1CCNCC1 | 12.5 µM (inactive) | –
CN1CCN(NC(=O)CN2C(=O)/C(=C/c3c(F)cccc3C(F)(F)F)SC2=S)CC1 | 25 µM (inactive) | 8
CN1CCN(NC(=O)CN2C(=O)/C(=C/c3c(Cl)ccc(C(F)(F)F)c3Cl)SC2=S)CC1 | 0.781 µM | 8
O=C(CN1C(=O)/C(=C/c2c(Cl)cccc2Cl)SC1=S)NCCc1c[nH]c2ccccc12 | > 100 µM (inactive) | –
O=C(CN1C(=O)/C(=C/c2c(Cl)cccc2Cl)SC1=S)NCc1ccccn1 | 6.2 µM | 8
O=C1NC(=S)S/C1=C\c1c(Cl)cccc1Cl | > 100 µM (inactive) | –
CN1CCN(C(=O)CN2C(=O)/C(=C/c3c(Cl)ccc(Cl)c3Cl)SC2=S)CC1 | 6.25 µM | –
CN1CCN(NC(=O)CN2C(=O)/C(=C/c3c(F)cccc3Cl)SC2=S)CC1 | 12.5 µM (inactive) | –
O=C(CN1C(=O)/C(=C/c2ccccc2Cl)SC1=S)Nc1ccc(O)cc1 | > 100 µM (inactive) | –
CN1CCN(NC(=O)CN2C(=O)/C(=C/c3c(C(F)(F)F)ccc(Cl)c3Cl)SC2=S)CC1 | 1.56 µM | 8
CC(C)(C)OC(=O)N1CCN(NC(=O)CN2C(=O)/C(=C/c3c(Cl)ccc(Cl)c3Cl)SC2=S)CC1 | 1.56 µM | –
O=C(CN1C(=O)/C(=C/c2c(Cl)cccc2Cl)SC1=S)NCc1ccncc1 | 12.5 µM (inactive) | –
O=C(O)CN1C(=O)/C(=C/c2c(F)cccc2C(F)(F)F)SC1=S | 25 µM (inactive) | 8
O=C1/C(=C/c2c(Cl)cccc2Cl)SC(=S)N1Cc1ccncc1 | 12.5 µM (inactive) | 8
CN1CCN(NC(=O)CN2C(=O)/C(=C/c3ccccc3F)SC2=S)CC1 | > 100 µM (inactive) | –
CN(NC(=O)CN1C(=O)/C(=C/c2c(Cl)cccc2Cl)SC1=S)c1ncc(C(F)(F)F)cc1Cl | > 100 µM (inactive) | –
CN1CCN(NC(=O)CN2C(=O)/C(=C/c3ccccc3Cl)SC2=S)CC1 | 50 µM (inactive) | –
O=C(CN1C(=O)/C(=C/c2c(Cl)cccc2Cl)SC1=S)Nn1cnnc1 | > 100 µM (inactive) | –
CN(NC(=O)CN1C(=O)/C(=C/c2c(Cl)cccc2Cl)SC1=S)c1ccc(Cl)nn1 | > 100 µM (inactive) | –
Cc1c(N2C(=O)/C(=C/c3c(Cl)cccc3Cl)SC2=S)c(=O)n(-c2ccccc2)n1C | 12.5 µM (inactive) | 8
CN1CCN(NC(=O)CN2C(=O)/C(=C/c3c(Cl)ccc(Cl)c3Cl)SC2=S)CC1 | 3.12 µM | 8
O=C(CN1C(=O)/C(=C/c2ccccc2Cl)SC1=S)NCCc1cnc[nH]1 | > 100 µM (inactive) | –
O=C(CN1C(=O)/C(=C/c2c(Cl)ccc(Cl)c2Cl)SC1=S)NCc1ccccn1 | 3.12 µM | –
CN(C)CCNC(=O)CN1C(=O)/C(=C\c2ccccc2Cl)SC1=S | > 100 µM (inactive) | –

Now from value to compound, other results behind:

MIC [1] | SMILES | fold potentiation [2]
25 µM (inactive) | NC(=O)CN1C(=O)/C(=C/c2c(Cl)cccc2Cl)SC1=S | –
3.12 µM | O=C(CN1C(=O)/C(=C/c2c(Cl)cccc2Cl)SC1=S)NN1CCNCC1 | 8
> 100 µM (inactive) | O=C(CN1C(=O)/C(=C/c2c(Cl)cccc2Cl)SC1=S)Nc1ccc(I)cn1 | –
12.5 µM (inactive) | CC(C)N1CCN(NC(=O)CN2C(=O)/C(=C/c3c(Cl)cccc3Cl)SC2=S)CC1 | 16
12.5 µM (inactive) | O=C(CN1C(=O)/C(=C/c2c(Cl)cccc2Cl)SC1=S)Nc1ccncc1 | 8
> 100 µM (inactive) | C=CCNC(=O)CN1C(=O)/C(=C/c2c(Cl)cccc2Cl)SC1=S | –
> 100 µM (inactive) | O=C(CN1C(=O)/C(=C/c2c(Cl)cccc2Cl)SC1=S)NC[C@@H]1CCCO1 | –
> 100 µM (inactive) | O=C(CN1C(=O)/C(=C/c2c(Cl)cccc2Cl)SC1=S)Nc1ccc(Cl)cn1 | –
12.5 µM (inactive) | COC(=O)CN1C(=O)/C(=C/c2c(Cl)cccc2Cl)SC1=S | 8
> 100 µM (inactive) | CC(C)(C)NC(=O)CN1C(=O)/C(=C/c2c(Cl)cccc2Cl)SC1=S | –
> 100 µM (inactive) | O=C(CN1C(=O)/C(=C/c2c(Cl)cccc2Cl)SC1=S)NC[C@H]1CCCO1 | –
> 100 µM (inactive) | O=C(CN1C(=O)/C(=C/c2c(Cl)cccc2Cl)SC1=S)Nc1ccccn1 | –
6.2 µM | CC(C)(C)OC(=O)N1CCN(NC(=O)CN2C(=O)/C(=C/c3c(Cl)cccc3Cl)SC2=S)CC1 | 8
> 100 µM (inactive) | O=C(CN1C(=O)/C(=C/c2c(Cl)cccc2Cl)SC1=S)Nc1ccccc1F | –
3.12 µM | O=C(O)CN1C(=O)/C(=C/c2c(Cl)cccc2Cl)SC1=S | 8
3.12 µM | O=C(CN1C(=O)/C(=C/c2c(Cl)cccc2Cl)SC1=S)Nc1cccnc1 | 8

MIC [1] | SMILES | fold potentiation [2]
12.5 µM (inactive) | CN1CCN(C(=O)CN2C(=O)/C(=C/c3c(Cl)cccc3Cl)SC2=S)CC1 | 8
> 100 µM (inactive) | COc1ccc(CNC(=O)CN2C(=O)/C(=C/c3c(Cl)cccc3Cl)SC2=S)cc1 | –
> 100 µM (inactive) | C=CCONC(=O)CN1C(=O)/C(=C/c2c(Cl)cccc2Cl)SC1=S | –
> 100 µM (inactive) | O=C(CN1C(=O)/C(=C/c2c(Cl)cccc2Cl)SC1=S)Nc1ccc(Br)cn1 | –
> 100 µM (inactive) | COC(=O)CNC(=O)CN1C(=O)/C(=C/c2c(Cl)cccc2Cl)SC1=S | –
> 100 µM (inactive) | CCOC(=O)c1c(NC(=O)CN2C(=O)/C(=C/c3c(Cl)cccc3Cl)SC2=S)sc2c1CCCC2 | –
3.12 µM | Cc1cc(C)n(NC(=O)CN2C(=O)/C(=C/c3c(Cl)cccc3Cl)SC2=S)c(=O)c1 | 8
12.5 µM (inactive) | CN1CCC(NC(=O)CN2C(=O)/C(=C/c3c(Cl)cccc3Cl)SC2=S)CC1 | 8
> 100 µM (inactive) | O=C(CN1C(=O)/C(=C/c2c(Cl)cccc2Cl)SC1=S)Nc1ccccc1 | –
6.2 µM | O=C(CN1C(=O)/C(=C/c2c(Cl)cccc2Cl)SC1=S)NN1CCCCC1 | 8
> 100 µM (inactive) | O=C(CN1C(=O)/C(=C/c2c(Cl)cccc2Cl)SC1=S)NC1CCCCC1 | –
> 100 µM (inactive) | O=C(CN1C(=O)/C(=C/c2c(Cl)cccc2Cl)SC1=S)NOCc1ccccc1 | –
> 100 µM (inactive) | Cc1cc(NC(=O)CN2C(=O)/C(=C/c3c(Cl)cccc3Cl)SC2=S)no1 | –
6.25 µM and 12.5 µM (inactive) | CN1CCN(NC(=O)CN2C(=O)/C(=C/c3c(Cl)cccc3Cl)SC2=S)CC1 | 8
6.2 µM | CCN(CC)OC(=O)CN1C(=O)/C(=C/c2c(Cl)cccc2Cl)SC1=S | 8
3.12 µM | O=C(CN1C(=O)/C(=C/c2c(Cl)cccc2Cl)SC1=S)Nc1cc([N+](=O)[O-])ccc1O | 8
